Measurements reported in ChEMBL document CHEMBL1671691 (Antimicrob Agents Chemother, 2010).
Activity calls are given as the source filed them. The rule behind the calls is not given here.

What was measured:
Influenza A virus [1] = test: (§1) Antiviral activity against adamantane-resistant zanamivir-,oseltamivir-susceptible Influenza A virus (A/pdm/Mexico/4604/2009(H1N1)) harboring M2 V28I, S31N mutant infected in MDCK cells assessed as determination of viral titer in cell culture at 128 uM after 24 hrs by immunofluorescence assay; format: functional, organism-based; details: Influenza A virus (A/Mexico/4604/2009(H1N1))
In short: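 MDCK cells (ATCC or Mill Hill) infected with 2009 pandemic H1N1 at MOI ~0.01, 1 h adsorption at 4°C, washed. DMEM with 2 μg/ml TPCK-trypsin plus drug for 24 h at 37°C. Supernatants titrated on MDCK cells by focus formation: methanol/acetic acid fixation, anti-nucleoprotein MAbs, FITC secondary, foci counted. Titre as log10 FFU per 100 μl; detection limit <10 FFU; quadruplicate wells.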

Influenza A virus [2] = test: as §1, with “against 0.001 MOI” for “against”, “(A/pdm/California/04/2009(H1N1))” for “(A/pdm/Mexico/4604/2009(H1N1))”, “1.6” for “128”; format: functional, organism-based; details: A/California/04/2009(H1N1)
In short: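 Focus inhibition assay: confluent MDCK monolayers infected at MOI ∼0.001–0.1. Adsorption 1 h at 4°C, washed twice, then DMEM with 2 μg/ml TPCK-trypsin and drug for 24 h at 37°C. Cells fixed in methanol/acetic acid at −20°C, immunostained with anti-NP monoclonals and FITC secondary, and foci counted. Supernatants also titrated by focus assay. Quadruplicate on two occasions.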

Influenza A virus [3] = test: Antiviral activity against Influenza A virus (A/Washington/29/2009(H1N1)) harboring neuraminidase H275Y mutant infected in MDCK cells from ATCC assessed as log reduction in viral titer at 1.6 uM after 24 hrs by immunofluorescent assay; format: functional
In short: (§2)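 Yield reduction in MDCK-ATCC or MDCK-Mill Hill cells infected at MOI ∼0.01. Adsorption 1 h at 4°C, washed, then DMEM with 2 μg/ml TPCK-trypsin and drug. At 24 h, supernatants were titrated by immunofluorescent focus assay on MDCK cells with anti-NP monoclonals and FITC secondary. Titres as log10 FFU per 100 μl; detection limit <10 FFU. Quadruplicate, mean ± SD.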

Influenza A virus [4] = test: Antiviral activity against Influenza A virus (A/Washington/29/2009(H1N1)) harboring neuraminidase H275Y mutant infected in MDCK cells from Mill Hill assessed as log reduction in viral titer at 1.6 uM after 24 hrs by immunofluorescent assay; format: functional; in short: as §2
Influenza A virus [5] = test: Antiviral activity against Influenza A virus (A/Illinois/10/2009(H1N1)) harboring neuraminidase H275Y mutant infected in MDCK cells from ATCC assessed as inhibition of viral replication after 3 days by microscopic analysis using crystal violet stain; format: functional
In short: (§3)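 Confluent MDCK-ATCC monolayers infected with virus diluted to give 15–45 plaques/well. Adsorption 1 h at 37°C without drug, then washed. Overlaid with 0.8% agarose in MEM containing drug plus TPCK-trypsin: 3 μg/ml for seasonal viruses, 2 μg/ml for 2009 A(H1N1). Incubated 3 days at 37°C, 5% CO2. Ethanol-fixed, crystal violet-stained, plaques counted. EC50 by curve fit; duplicates on three occasions, mean ± SD.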

Influenza A virus [6] = test: Antiviral activity against Influenza A virus (A/Washington/29/2009(H1N1)) harboring neuraminidase H275Y mutant infected in MDCK cells from Mill Hill assessed as inhibition of viral replication after 3 days by microscopic analysis using crystal violet stain; format: functional
Influenza A virus [7] = test: Antiviral activity against adamantane-susceptible zanamivir-, oseltamivir-resistant Influenza A virus (A/Santiago/5248/2008(H1N1)) harboring neuraminidase D198E mutant infected in MDCK cells assessed as inhibition of viral replication after 3 days by microscopic analysis using crystal violet stain; format: functional, organism-based
Influenza A virus [8] = test: Antiviral activity against adamantane-resistant zanamivir-,oseltamivir-susceptible Influenza A virus (A/New York/34/2008(H1N1)) harboring M2 L26I mutant infected in MDCK cells assessed as inhibition of viral replication after 3 days by microscopic analysis using crystal violet stain; format: functional, organism-based; in short: as §3
Influenza A virus [9] = test: Antiviral activity against adamantane-, zanamivir-susceptible oseltamivir-resistant Influenza A virus (A/Florida/21/2008(H1N1)) harboring neuraminidase H274Y mutant infected in MDCK cells assessed as inhibition of viral replication after 3 days by microscopic analysis using crystal violet stain; format: functional, organism-based
In short: (§4)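 MDCK-ATCC confluent monolayers infected with pretitrated virus (15–45 plaques per well), 1 h adsorption at 37°C, 5% CO2, without drug. Inoculum removed, PBS wash, then 0.8% agarose overlay in MEM with drug and 3 μg/ml TPCK-trypsin. 3 days at 37°C, ethanol fixation, crystal violet stain, plaques counted. EC50 by curve fit, mean of three experiments in duplicate ± SD.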

Influenza A virus [10] = test: Antiviral activity against adamantane-, oseltamivir-, zanamivir-resistant Influenza A virus (A/Idaho/01/2009(H1N1)) harboring neuraminidase H274Y mutant infected in MDCK cells assessed as inhibition of viral replication after 3 days by microscopic analysis using crystal violet stain; format: functional, organism-based, Influenza A virus (A/Idaho/01/2008(H1N1)); in short: as §3
Influenza A virus [11] = test: (§5) Antiviral activity against oseltamivir-susceptible zanamivir-, adamantane-resistant Influenza A virus (A/Bethesda/956/2006(H3N2)) harboring neuraminidase R292K mutant and M2 S31N mutant infected in MDCK cells assessed as inhibition of viral replication after 3 days by microscopic analysis using crystal violet stain; format: functional, organism-based
Influenza A virus [12] = test: Antiviral activity against adamantane-resistant zanamivir-,oseltamivir-susceptible Influenza A virus (A/Washington/01/2007(H3N2)) harboring M2 S31N mutant infected in MDCK cells assessed as inhibition of viral replication after 3 days by microscopic analysis using crystal violet stain; format: functional, organism-based; in short: as §3
Influenza A virus [13] = test: as §5, with “(A/Texas/12/2007 (clone)(H3N2))” for “(A/Bethesda/956/2006(H3N2))”, “E119I” for “R292K”, “and harboring” for “and”; format: functional, organism-based, Influenza A virus (A/Texas/12/2007(H3N2))
Influenza A virus [14] = test: as §5, with “(A/Texas/12/2007 (clone)(H3N2))” for “(A/Bethesda/956/2006(H3N2))”, “E119V” for “R292K”, “and harboring” for “and”; format: functional, organism-based, Influenza A virus (A/Texas/12/2007(H3N2)); in short: as §4
Influenza A virus [15] = test: Antiviral activity against adamantane-resistant zanamivir-,oseltamivir-susceptible Influenza A virus (A/New Hampshire/01/2009(H3N2)) harboring M2 S31N mutant infected in MDCK cells assessed as inhibition of viral replication after 3 days by microscopic analysis using crystal violet stain; format: functional, organism-based; in short: as §3
Influenza B virus [16] = test: Antiviral activity against oseltamivir-susceptible zanamivir-, adamantane-resistant Influenza B virus (B/Michigan/20/2005) harboring neuraminidase H274Y mutant infected in MDCK cells assessed as inhibition of viral replication after 3 days by microscopic analysis using crystal violet stain; format: functional, cell-based
Influenza A virus [17] = test: microbe, parasite or virus in culture; details: (A/Wuhan/395/1995-like (H3N2)), MDCK, 72 h
Influenza B virus [18] = test: microbe, parasite or virus in culture; details: B/New York/22/2008, MDCK, 72 h

Which results are given for `NC(=O)c1nc(F)cnc1O` [FAVIPIRAVIR]?
Activity (Influenza A virus [1]): Active; Activity (Influenza A virus [2]): Active; log10FFU (Influenza A virus [3]): 4.2; log10FFU (Influenza A virus [4]): 5.4; log10FFU (Influenza A virus [5]): 4.21; log10FFU (Influenza A virus [6]): 6.32; EC50 (Influenza A virus [7]): 4.7 µM; EC50 (Influenza A virus [8]): 0.19 µM; EC50 (Influenza A virus [9]): 1.59 µM; EC50 (Influenza A virus [10]): 2.93 µM; EC50 (Influenza A virus [11]): 1.21 µM; EC50 (Influenza A virus [12]): 4.46 µM; EC50 (Influenza A virus [13]): 3.95 µM; EC50 (Influenza A virus [14]): 5.22 µM; EC50 (Influenza A virus [15]): 4.08 µM; EC50 (Influenza B virus [16]): 5.03 µM; EC50 (Influenza A virus [17]): 5.99 µM; EC50 (Influenza B virus [18]): 5.3 µM
